According to ChEMBL document CHEMBL1156237, “Antiviral activity of benzimidazole derivatives. II. Antiviral activity of 2-phenylbenzimidazole derivatives” (Bioorg Med Chem, 2010):
Calls of active or inactive are those of the source.

Legend:
[1] = test system: Bovine viral diarrhea virus 1; test: Antiviral activity against Bovine viral diarrhea virus NADL infected in MDBK cells assessed as protection from virus-induced cytopathogenicity after 3 to 4 days by MTT method; assay type: functional, organism-based, Bovine viral diarrhea virus 1-NADL; conditions: Bovine viral diarrhea virus isolates and strains, MDBK
Summary of the method: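 Cytopathogenicity protection assay. MDBK cells at 3 × 10^4/well, grown overnight to confluence. Infected with BVDV NADL at m.o.i. 0.01 in MEM-E with 0.5% inactivated FBS, 1 mM Na pyruvate and 1% kanamycin. Serial compound dilutions added after 1 h. After 3–4 days at 37 °C, viability read by MTT; EC50 is the concentration giving 50% protection.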

[2] = test system: Respiratory syncytial virus; test: Antiviral activity against RSV A2 infected in african green monkey Vero cells after 5 days by plaque reduction assay; assay type: functional, organism-based; conditions: for EC50: human respiratory syncytial virus, A2, Vero, 120 h
Summary of the method: (§1)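 Plaque reduction assay. Vero 76 cells at 2 × 10^5/well, grown overnight to confluence in D-MEM with 10% FBS. Infected 2 h with 50–100 PFU/well, unadsorbed virus removed. Overlay of D-MEM with 1% inactivated FBS and 0.75% methylcellulose, with or without serial compound dilutions. Incubated at 37 °C for 3 days (HSV-1 KOS, CVB-2 Ohio-1) or 5 days (RSV A2). Fixed and stained with crystal violet in 50% ethanol; plaques counted; EC50 by linear regression.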

[3] = test system: Human immunodeficiency virus 1; test: Antiviral activity against HIV1 3B infected in human MT4 cells assessed as protection from virus-induced cytopathogenicity after 4 days by MTT method; assay type: functional, organism-based
Summary of the method: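 MT-4 cells, 1 × 10^4/well in RPMI with or without serial compound dilutions, infected with HIV-1 IIIB, 100 CCID50 (m.o.i. 0.01). Protection from virus-induced cytopathogenicity read by MTT.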

[4] = Cytotoxicity against human MT4 cells after 96 hrs by MTT assay; assay type: cell-based; conditions: MT4 cells
Summary of the method: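 Exponentially growing MT-4 cells at 1 × 10^5 cells/mL in RPMI-1640 with 10% FCS, exposed to serial compound dilutions at 37 °C, 5% CO2. Viability by MTT after 96 h; CC50 is the concentration reducing viability of mock-infected cells by 50%.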

Poliovirus 1 = test: Antiviral activity against Polio virus type1 Sabin strain Chat infected in african green monkey Vero cells after 2 days by plaque reduction assay; assay type: functional, organism-based, Human poliovirus 1 strain Sabin; conditions: Enterovirus C, 48 h
Yellow fever virus = test: Antiviral activity against Yellow fever virus 17D infected in BHK cells assessed as protection from virus-induced cytopathogenicity after 3 to 4 days by MTT method; assay type: functional, organism-based
[5] = test system: Mammalian orthoreovirus 1; test: Antiviral activity against Reovirus 1 3651 infected in BHK21 cells assessed as protection from virus-induced cytopathogenicity after 3 to 4 days by MTT method; assay type: functional, organism-based; conditions: for Activity: BHK-21; for EC50: Mammalian orthoreovirus 1, 3651, BHK-21
[6] = Cytotoxicity against BHK cells after 48 to 96 hrs by MTT assay; assay type: cell-based, Mesocricetus auratus; conditions: hamster
Summary of the method: (§2)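 Cell seeding: MDBK at 6 × 10^5 cells/mL in MEM-E with 10% horse serum and 1 mM Na pyruvate; BHK at 1 × 10^6 cells/mL in MEM-E with 10% FBS. Serial compound dilutions, 37 °C, 5% CO2. Viability of mock-infected cells by MTT after 48–96 h; CC50 is the concentration reducing viability by 50%.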

Vaccinia virus = test: Antiviral activity against Vaccinia virus Elstree-Lister infected in african green monkey Vero cells after 3 days by plaque reduction assay; assay type: functional, organism-based; conditions: Orthopoxvirus vaccinia; for EC50: 72 h
Coxsackievirus B2 = test: Antiviral activity against Human coxsackievirus B2 Ohio-1 infected in african green monkey Vero cells after 3 days by plaque reduction assay; assay type: functional, organism-based, Coxsackievirus B2 (strain Ohio-1); conditions: Enterovirus B, Vero, 72 h; summary of the method: as §1
[7] = Cytotoxicity against MDBK cells after 48 to 96 hrs by MTT assay; assay type: cell-based, Bos taurus; conditions: cattle, MDBK cells; summary of the method: as §2
Human alphaherpesvirus 1 = test: Antiviral activity against HSV1 KOS infected in african green monkey Vero cells after 3 days by plaque reduction assay; assay type: functional, organism-based; conditions: Human alphaherpesvirus 1, KOS, 72 h; summary of the method: as §1
[8] = Cytotoxicity against african green monkey Vero cells; assay type: cell-based; conditions: chlorocebus sabaeus
Summary of the method: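 Vero 76 monolayers exposed to serial compound dilutions, run in parallel on the same 24-well plates as the plaque-reduction assays. CC50 is the concentration reducing viability of mock-infected cells by 50%.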

[9] = test system: Vesicular stomatitis virus; test: Antiviral activity against VSV Indiana lab infected in african green monkey Vero cells after 2 days by plaque reduction assay; assay type: functional, organism-based

SMILES: CN1CCN(CC(=O)Nc2ccc(-c3nc4cc(C(F)(F)F)ccc4n3C)cc2)CC1
- EC50 [1]: 15 µM
- Activity [2]: inactive
- Activity [3]: inactive
- CC50 at 96 h [4]: 22 µM
- EC50 (Poliovirus 1): 41 µM
- EC50 (Yellow fever virus): 7 µM
- Activity [5]: inactive
- CC50 [6]: 16 µM
- Activity (Vaccinia virus): inactive
- EC50 (Coxsackievirus B2): 19 µM
- CC50 [7]: 44 µM
- EC50 (Human alphaherpesvirus 1): > 100 µM
- CC50 [8]: > 100 µM
- Activity [9]: inactive

SMILES: Cn1c(-c2ccc(NC(=O)CN3CCCC3)cc2)nc2cc(C(F)(F)F)ccc21
- EC50 [1]: 7 µM
- Activity [2]: inactive
- Activity [3]: inactive
- CC50 at 96 h [4]: 16 µM
- EC50 (Poliovirus 1): 50 µM
- EC50 (Yellow fever virus): > 27 µM
- Activity [5]: inactive
- CC50 [6]: 27 µM
- Activity (Vaccinia virus): inactive
- EC50 (Coxsackievirus B2): 13 µM
- CC50 [7]: 65 µM
- EC50 (Human alphaherpesvirus 1): 51 µM
- CC50 [8]: > 100 µM
- Activity [9]: inactive

SMILES: Oc1ccc(-c2nc3cc(C(F)(F)F)ccc3[nH]2)cc1
- EC50 [1]: > 51 µM
- EC50 [2]: 20 µM
- Activity [3]: inactive
- CC50 at 96 h [4]: 17 µM
- EC50 (Poliovirus 1): 24 µM
- EC50 (Yellow fever virus): 12 µM
- EC50 [5]: 7 µM
- CC50 [6]: > 100 µM
- EC50 (Vaccinia virus): > 100 µM
- EC50 (Coxsackievirus B2): 5 µM
- CC50 [7]: 51 µM
- EC50 (Human alphaherpesvirus 1): 25 µM
- CC50 [8]: > 100 µM
- Activity [9]: inactive

SMILES: COc1ccc(-c2nc3cc(C(F)(F)F)ccc3[nH]2)c(OC)c1OC
- EC50 [1]: > 100 µM
- EC50 [2]: > 70 µM
- Activity [3]: inactive
- CC50 at 96 h [4]: 93 µM
- EC50 (Poliovirus 1): 42 µM
- EC50 (Yellow fever virus): > 32 µM
- CC50 [6]: 32 µM
- EC50 (Vaccinia virus): > 70 µM
- EC50 (Coxsackievirus B2): 16 µM
- CC50 [7]: > 100 µM
- EC50 (Human alphaherpesvirus 1): > 70 µM
- CC50 [8]: 70 µM
- Activity [9]: inactive

SMILES: Oc1ccc(-c2nc3cc(Cl)c(Cl)cc3[nH]2)cc1
- EC50 [1]: > 11 µM
- EC50 [2]: 7 µM
- Activity [3]: inactive
- CC50 at 96 h [4]: 12 µM
- EC50 (Poliovirus 1): > 18 µM
- EC50 (Yellow fever virus): > 29 µM
- CC50 [6]: 29 µM
- EC50 (Vaccinia virus): > 18 µM
- EC50 (Coxsackievirus B2): > 18 µM
- CC50 [7]: 11 µM
- EC50 (Human alphaherpesvirus 1): > 18 µM
- CC50 [8]: 18 µM
- Activity [9]: inactive

SMILES: COc1ccc(-c2nc3cc([N+](=O)[O-])ccc3[nH]2)c(OC)c1OC
- EC50 [1]: > 100 µM
- EC50 [2]: > 100 µM
- Activity [3]: inactive
- CC50 at 96 h [4]: > 100 µM
- EC50 (Poliovirus 1): > 100 µM
- EC50 (Yellow fever virus): > 100 µM
- CC50 [6]: > 100 µM
- EC50 (Vaccinia virus): > 100 µM
- EC50 (Coxsackievirus B2): > 100 µM
- CC50 [7]: > 100 µM
- EC50 (Human alphaherpesvirus 1): > 100 µM
- CC50 [8]: > 100 µM
- Activity [9]: inactive

SMILES: Fc1cccc(F)c1-c1nc2cc(Cl)c(Cl)cc2[nH]1
- EC50 [1]: > 43 µM
- EC50 [2]: > 100 µM
- Activity [3]: inactive
- CC50 at 96 h [4]: 17 µM
- EC50 (Poliovirus 1): > 100 µM
- EC50 (Yellow fever virus): > 100 µM
- CC50 [6]: > 100 µM
- EC50 (Vaccinia virus): > 100 µM
- EC50 (Coxsackievirus B2): 30 µM
- CC50 [7]: 43 µM
- EC50 (Human alphaherpesvirus 1): > 100 µM
- CC50 [8]: > 100 µM
- Activity [9]: inactive

SMILES: Fc1cccc(F)c1-c1nc2cc(C(F)(F)F)ccc2[nH]1
- EC50 [1]: > 100 µM
- EC50 [2]: > 25 µM
- Activity [3]: inactive
- CC50 at 96 h [4]: 100 µM
- EC50 (Poliovirus 1): > 25 µM
- EC50 (Yellow fever virus): > 100 µM
- CC50 [6]: ≥ 100 µM
- EC50 (Vaccinia virus): > 25 µM
- EC50 (Coxsackievirus B2): > 25 µM
- CC50 [7]: ≥ 100 µM
- EC50 (Human alphaherpesvirus 1): > 25 µM
- CC50 [8]: 25 µM
- Activity [9]: inactive

SMILES: COc1ccc(-c2nc3cc(C(C)=O)ccc3[nH]2)c(OC)c1
- EC50 [1]: 42 µM
- EC50 [2]: > 100 µM
- Activity [3]: inactive
- CC50 at 96 h [4]: > 100 µM
- EC50 (Poliovirus 1): > 100 µM
- EC50 (Yellow fever virus): > 100 µM
- CC50 [6]: > 100 µM
- EC50 (Vaccinia virus): > 100 µM
- EC50 (Coxsackievirus B2): > 100 µM
- CC50 [7]: > 100 µM
- EC50 (Human alphaherpesvirus 1): > 100 µM
- CC50 [8]: > 100 µM
- Activity [9]: inactive

SMILES: COc1ccc(-c2nc3cc(Cl)c(Cl)cc3[nH]2)c(N)c1
- EC50 [1]: > 6.5 µM
- EC50 [2]: > 75 µM
- Activity [3]: inactive
- CC50 at 96 h [4]: 3 µM
- EC50 (Poliovirus 1): > 75 µM
- EC50 (Yellow fever virus): > 100 µM
- CC50 [6]: > 100 µM
- EC50 (Vaccinia virus): > 75 µM
- EC50 (Coxsackievirus B2): > 75 µM
- CC50 [7]: 6.5 µM
- EC50 (Human alphaherpesvirus 1): > 75 µM
- CC50 [8]: 75 µM
- Activity [9]: inactive

SMILES: O=[N+]([O-])c1ccc(-c2nc3cc(C(F)(F)F)ccc3[nH]2)cc1
- EC50 [1]: > 6 µM
- EC50 [2]: > 45 µM
- Activity [3]: inactive
- CC50 at 96 h [4]: 6 µM
- EC50 (Poliovirus 1): > 45 µM
- EC50 (Yellow fever virus): > 18 µM
- CC50 [6]: 18 µM
- EC50 (Vaccinia virus): 4 µM
- EC50 (Coxsackievirus B2): 12 µM
- CC50 [7]: 6 µM
- EC50 (Human alphaherpesvirus 1): > 45 µM
- CC50 [8]: 45 µM
- Activity [9]: inactive

SMILES: Nc1ccc(-c2nc3ccccc3[nH]2)cc1
- EC50 [1]: 16 µM
- Activity [3]: inactive
- CC50 at 96 h [4]: 81 µM
- EC50 (Poliovirus 1): > 100 µM
- EC50 (Yellow fever virus): > 100 µM
- EC50 [5]: 85 µM
- CC50 [6]: > 100 µM
- EC50 (Coxsackievirus B2): 19 µM
- CC50 [7]: > 100 µM
- EC50 (Human alphaherpesvirus 1): > 100 µM
- CC50 [8]: > 100 µM
- Activity [9]: inactive

SMILES: O=[N+]([O-])c1ccc(-c2nc3cc(C(F)(F)F)ccc3[nH]2)c([N+](=O)[O-])c1
- EC50 [1]: > 16 µM
- EC50 [2]: > 25 µM
- Activity [3]: inactive
- CC50 at 96 h [4]: 9 µM
- EC50 (Poliovirus 1): > 25 µM
- EC50 (Yellow fever virus): > 8 µM
- CC50 [6]: 8 µM
- EC50 (Vaccinia virus): > 25 µM
- EC50 (Coxsackievirus B2): 9 µM
- CC50 [7]: 16 µM
- EC50 (Human alphaherpesvirus 1): > 25 µM
- CC50 [8]: 25 µM
- Activity [9]: inactive
